Measured values collected from several papers.
Compare with care: the assays were run in different laboratories.
Target: Casein kinase I isoform alpha (CSNK1A1, Homo sapiens, UniProt P48729)

`N#CCCc1ccc2c(c1)-c1[nH]c3ccc([N+](=O)[O-])cc3c1CC(=O)N2` gave a remaining signal of 95.1% (cell-free assay; 0.5 µM).
With `CCN1CCN(Cc2ccc(NC(=O)c3ccc(C)c(/C=C/c4cnc5[nH]ccc5c4OC)c3)cc2C(F)(F)F)CC1` the inhibition was -75.1% (target engagement in cells, inhibitor, chemoproteomics; A-375; 0.5 µM).
With `CO[C@H]1CC[C@H](CNc2ccc(S(=O)(=O)NC(=O)c3ccc(N4CCN(CC5=C(c6ccc(Cl)cc6)CC(C)(C)CC5)CC4)cc3Oc3cnc4[nH]ccc4c3)cc2[N+](=O)[O-])CC1` the remaining binding was 85% (cell-free assay, competition with immobilised ligand; 1 µM).
`CN(CCCC(F)(F)F)c1nccc(-c2cnn3ncccc23)n1` gave a remaining binding of 86% (binding; 1 µM).
With `O=C(Nc1cnn(-c2csc(C(=O)NC3COC3)c2)c1)Nc1ccccc1Cl` the remaining activity was 98.5% (enzyme activity, inhibitor; 5 µM).
`Cc1cc(Nc2cc(N3CCN(C)CC3)nc(Sc3ccc(NC(=O)C4CC4)cc3)n2)[nH]n1` gave an activity vs control of 96.7% (enzyme activity, inhibitor; 0.5 µM).
`CN(C)C1CCN(CC#Cc2nn(C3CCCC3)c3nc(NCc4ccccc4)ncc23)C1` (centres unmarked) gave an inhibition of 2% (enzyme activity, inhibitor, FRET; 1 µM).
For `COc1cc2ncnc(Nc3ccc(F)c(Cl)c3)c2cc1OCCCN1CCOCC1`, the remaining signal was 98.6% (cell-free assay; 0.5 µM).
`O=C(O)[C@@H]1[C@@H](Cn2nnc3ccccc3c2=O)CC[C@H]1C(=O)c1ccc(OCCC2CCOCC2)cc1` gave a remaining binding of 97% (cell-free assay, competition with immobilised ligand; 1 µM).
For `Cc1ccc(C(=O)Nc2ccc(CN3CCN(C)CC3)c(C(F)(F)F)c2)cc1C#Cc1cnc2cccnn12`, the remaining activity was 86% (enzyme activity, inhibitor; 23.5 nM).
The inhibition of `COc1cccc2c(NCc3ccccc3)nc(-n3c(N)nc4ccccc43)nc12` is reported as 4.9% (target engagement in cells, inhibitor, chemoproteomics; 20 mM).
`O=C(Nc1cnn(-c2csc(C(=O)NC3COC3)c2)c1)Nc1c(F)cccc1Cl` has a remaining activity of 76.6% (enzyme activity, inhibitor; 5 µM).
The inhibition of `CNc1cccc2cc(C(=O)Nc3ccc(C(=O)O)cc3)c(=O)[nH]c12` is reported as 3.5% (enzyme activity, inhibitor; 10 µM).
With `CN(C)C(=O)Cn1cc(-c2nc([C@@](C)(c3ccc(-c4cnc(N)nc4)cc3)C3CC3)no2)cn1` the remaining binding was 100% (cell-free assay, competition with immobilised ligand; 1 µM).
`CCN1CCN(Cc2ccc(NC(=O)c3ccc(C)c(Oc4ccnc5[nH]ccc45)c3)cc2C(F)(F)F)CC1` gave an inhibition of -60.9% (target engagement in cells, inhibitor, chemoproteomics; A-375; 5 µM).
For `CCC(=O)N[C@H]1CC[C@@H](C(=O)N(C)c2ccc(-c3nc4ccccc4o3)cc2)C1`, the remaining binding was 82% (cell-free assay, competition with immobilised ligand; 1 µM).
`COc1cc2ncnc(Nc3ccc(Oc4ccccc4)cc3C)c2cc1OC` has an inhibition of 3% (enzyme activity, inhibitor; 1 µM).
The remaining binding of `CCc1ccccc1C(=O)Nc1n[nH]c2c(C)c(F)c(C3C(C#N)=C(C)N(C)C(C)=C3C#N)cc12` is reported as 96% (cell-free assay, competition with immobilised ligand; 1 µM).
With `O=C1Cc2c([nH]c3ccc(Br)cc23)-c2ccccc2N1` the remaining signal was 95.1% (cell-free assay; 0.5 µM).
With `O=C(NS(=O)(=O)c1ccc(NCC2CCOCC2)c([N+](=O)[O-])c1)c1ccc(N2CCN(Cc3ccc(C(F)(F)F)cc3-c3ccc(Cl)cc3)CC2)cc1Oc1cnc2[nH]ccc2c1` the remaining binding was 96% (cell-free assay, competition with immobilised ligand; 1 µM).
The remaining activity of `CC(C)(C)c1nc2c(s1)c1nc(N)ncc1c1ccc(NS(=O)(=O)c3c(F)cccc3F)c(F)c12` is reported as 86% (enzyme activity, inhibitor, radiometric; 1 µM).
`CN(c1ccnc(CNc2nc(Nc3ccc4c(c3)CC(=O)N4)ncc2C(F)(F)F)n1)S(C)(=O)=O` gave a remaining binding of 81% (cell-free assay, competition with immobilised ligand; 1 µM).
`COc1cc(OC)c(C=C2C(O)=Nc3ccccc32)c(OC)c1` gave a remaining signal of 59.6% (cell-free assay, inhibitor; 0.5 µM).
